Data taken from ChEMBL document CHEMBL1122569, “Synthesis and antiinflammatory activity of [(cycloalkylmethyl)phenyl]acetic acids and related compounds” (1984).

What was measured:
Rattus norvegicus [1] = assay: Analgesic activity on peroral administration against Scald induced pain in rat paw; format: functional; conditions: for ED50: Rattus norvegicus, po, read-out: ID50 (the source's name)
Outline: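 Male Wister Imamichi rats (~100 g), fasted 16 h. A hind paw was scalded at 57 °C for 6 s, then restimulated at 40 °C for 5 s. Compounds at 58–0.23 mg/kg in 0.5% tragacanth were given orally 2 h after scalding. Paw-lifting time over 30 s was recorded 1 and 2 h post-dose, and the mean used for % inhibition and ID50.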

Rattus norvegicus [2] = assay: Antiinflammatory activity on peroral administration against carrageenan paw edema; format: functional; conditions: po, read-out: ID50 (the source's name)
Outline: (§1)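 Compound given; 30 min later 1% carrageenan in saline injected subcutaneously into the hind-paw plantar region. Paw volume measured just before and 3 h after carrageenan. ID50 from a least-squares regression line of percent inhibition against dose.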

Cavia porcellus [3] = assay: Antipyretic activity on peroral administration against LPS-induced fever in guinea pig.; format: functional; conditions: po, read-out: ID50 (the source's name)
Outline: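 Female Hartley guinea pigs (300–350 g), fasted 16 h. Fever induced with E. coli LPS at 1 µg/kg i.v. Compounds were dosed at 6.3–0.23 mg/kg. Rectal temperature was taken 1 and 2 h after dosing and the mean used. ID50 by least-squares regression of % inhibition on dose.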

Rattus norvegicus [4] = assay: Analgesic activity on peroral administration against scald induced pain in rat paw; format: functional; conditions: po, read-out: ID50 (the source's name)
Outline: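 Male Wister Imamichi rats (about 100 g), fasted 16 h, had one hind paw scalded in 57 °C water for 6 s, then re-dipped in 40 °C water for 5 s. Oral dosing in 0.5% tragacanth (58–0.23 mg/kg) followed 2 h after scalding. Paw-lifting time within 30 s was scored 1 and 2 h post-dose. The mean of the two readings gave percent inhibition and ID50.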

Rattus norvegicus [5] = assay: Antiinflammatory activity on peroral administration in rat determined by Randall-Slelitto test; format: functional; conditions: po
Outline: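 Fasted male Wister Imamichi rats (60–90 g) received 20% brewer's yeast in the right hind paw. After 4 h, rats with pressure pain threshold below 10×30 g were dosed at 50–0.05 mg/kg. Animals were counted effective if the threshold rise exceeded twice the unmedicated control. ED50 by Litchfield–Wilcoxon.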

Rattus norvegicus [6] = assay: Gastric lesion activity on peroral administration in rat.; format: functional; conditions: po
Outline: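 Male Wister Imamichi rats (~120 g), fasted 16 h, dosed at 20–2.5 mg/kg. Killed 3.5 h later; stomachs opened along the greater curvature and rinsed with saline. Dark brown lesions of 0.5 mm length were counted under a stereomicroscope.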

Cavia porcellus [7] = assay: Analgesic activity on peroral administration against Bradykinin induced pain in guinea pig paw; conditions: po
Rattus norvegicus [8] = assay: Antiinflammatory activity on peroral administration against adjuvant arthritis in rat.; format: functional; conditions: po, read-out: ID50 (the source's name)
Outline: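 Female Lewis rats (160–200 g) received complete Freund adjuvant (heat-killed M. tuberculosis, 1 mg/mL in liquid paraffin) in the right hind paw. Dosing was 5.0–0.04 mg/kg once daily, days 0–20. Injected-paw swelling was measured by water displacement (day before vs day 21), as % inhibition versus untreated control. ID50 by least-squares regression.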

Rattus norvegicus [9] = assay: Antiinflammatory activity on peroral administration against carrageenan induced rat paw edema.; format: functional; conditions: po, read-out: ID50 (the source's name); outline: as §1

SMILES	ED50 (Rattus norvegicus [1])	ED50 (Rattus norvegicus [2])	further results
CC(C(=O)O)c1ccc(/C=C2\CCCC2=O)cc1 (stereo not given)	1.3 mg/kg	1.5 mg/kg	
O=C(O)Cc1ccc(CC2CCCC2=O)cc1 (stereo not given)	23 mg/kg	9.1 mg/kg	
CC(C(=O)O)c1ccc(/C=C2\CCCCCC2=O)cc1 (stereo not given)	> 100 mg/kg	> 100 mg/kg	
O=C(O)Cc1ccc(CC2CCCCC2=O)cc1 (stereo not given)	53.8 mg/kg	45.7 mg/kg	
COc1ccc2c(c1)c(CC(=O)O)c(C)n2C(=O)c1ccc(Cl)cc1 [INDOMETHACIN]	3.5 mg/kg	2.2 mg/kg	ED50 (Cavia porcellus [3]): 9.5 mg/kg; ED50 (Rattus norvegicus [4]): 3.5 mg/kg; ED50 (Rattus norvegicus [5]): 2.8 mg/kg; UD50 (Rattus norvegicus [6]): 6.4 mg/kg; ED50 (Cavia porcellus [7]): 8.3 mg/kg
CC(C(=O)O)c1ccc(CC2CCC/C2=N/O)cc1 (stereo not given)	4.9 mg/kg	1.3 mg/kg	
CC(C(=O)O)c1ccc(CC2CCCCCC2=O)cc1 (stereo not given)	> 100 mg/kg	> 100 mg/kg	
O=C(O)Cc1ccc(CC2CCC/C2=N/O)cc1 (stereo not given)	15 mg/kg	24.8 mg/kg	
CC(C(=O)O)c1ccc(CC2CCCC2=O)cc1 (stereo not given) [LOXOPROFEN]	0.8 mg/kg	1.7 mg/kg	
CC(C(=O)O)c1ccc(CC2CCCCC/C2=N/O)cc1 (stereo not given)	> 100 mg/kg	> 100 mg/kg	
CC(C(=O)O)c1ccc(CC2CCCC/C2=N/O)cc1 (stereo not given)	3.6 mg/kg	1.4 mg/kg	
CC(C(=O)O)c1ccc(/C=C2\CCCCC2=O)cc1 (stereo not given) [PELUBIPROFEN]	1.8 mg/kg	0.9 mg/kg	ED50 (Cavia porcellus [3]): 1.5 mg/kg; ID50 (Rattus norvegicus [1]): 1.7 mg/kg; ED50 (Rattus norvegicus [5]): 0.94 mg/kg; ED50 (Rattus norvegicus [8]): 0.06 mg/kg; ED50 (Rattus norvegicus [9]): 1.2 mg/kg; UD50 (Rattus norvegicus [6]): 14.3 mg/kg; ED50 (Cavia porcellus [7]): 4.5 mg/kg
CC(C(=O)O)c1ccc(CC2CCCC2)cc1 (stereo not given)	5.1 mg/kg	> 100 mg/kg	
CC(C(=O)[O-])c1ccc(CC2CCCC2=O)cc1.[Na+] (stereo not given) [LOXOPROFEN SODIUM]	0.76 mg/kg	1.2 mg/kg	ED50 (Cavia porcellus [3]): 0.76 mg/kg; ED50 (Rattus norvegicus [5]): 0.13 mg/kg; ED50 (Rattus norvegicus [8]): 0.59 mg/kg; UD50 (Rattus norvegicus [6]): 16.1 mg/kg; ED50 (Cavia porcellus [7]): 0.4 mg/kg
CC(C)Cc1ccc(C(C)C(=O)O)cc1 (stereo not given) [IBUPROFEN]	15.9 mg/kg		
O=C(O)Cc1ccc(CC2CCCC/C2=N/O)cc1 (stereo not given)	31.1 mg/kg	23.5 mg/kg	
CC(C(=O)O)c1ccc(CC2CCCCC2=O)cc1 (stereo not given)	9.1 mg/kg	1.2 mg/kg	
